A word on the pKa: it is the negative logarithm of the acid dissociation constant. Read a high pKa as a group that holds its proton tightly. Broadly, the IC50 is the concentration that inhibits the measured activity by half. A low value points to greater potency.

System in the first data set: not listed separately
The data set is described as follows: pKa value of the compound. The data set is classed as physicochemical. In short, it runs like this: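 Potentiometric titration with 0.1 N NaOH to pH ca. 10, ionic strength held constant with 0.15 M KCl.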
`Oc1onc2c1CCNCC2` yielded a pKa of 3.3.
On the same count and under the same terms, as for `Oc1onc2c1CNCCC2`, the figure is 2.6; as for `NCCC(N)C(=O)O` (stereo unspecified), 4.
The compound `Oc1onc2c1CNCC2` gave a pKa of 3.
Still for that read-out and setting: as for `Oc1onc2c1CCCNC2`, the figure is 2.5.

In the next data set the target is GABA-A receptor; anion channel. The experiment in a line: In vitro inhibition of [3H]GABA binding to Gamma-aminobutyric acid receptor from rat brain synaptic membranes. The data set is classed as cell membranes, Membrane. In short, it runs like this: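 Rat brain synaptic membranes (0.8–1.2 mg protein) incubated in triplicate in 50 mM Tris-citrate pH 7.1 with 5 nM [3H]GABA and various test concentrations, 15 min at 2 °C. Centrifugation at 48000g for 10 min, pellets rinsed twice with cold water, scintillation counting. Nonspecific binding (1 mM GABA) subtracted. IC50 by log-probit analysis of inhibition at at least four concentrations.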
With `Oc1noc2c1CNCC2`, the half-inhibitory concentration (IC50) amounted to 72 µM.
Same read-out and setting: the value for `Oc1onc2c1CCNCC2` was 15 µM; that for `Oc1onc2c1CNCCC2` was more than 100 µM; that for `NCCC(N)C(=O)O` (stereo unspecified) was 0.033 µM.
Same read-out and setting: as for `Oc1onc2c1CNCC2`, the figure is 100 µM; as for `Oc1onc2c1CCCNC2`, more than 100 µM.

The next data set concerns the target GABA transporter (Rattus norvegicus, UniProt P31647+P23978+P31646+P48056). The data set is described as follows: In vitro inhibition of rat neuronal (synaptosomal) GABA uptake. It is filed as protein assay. The method, boiled down:
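Crude rat whole-brain synaptosomes (homogenized in 0.32 M sucrose, 600g and 25000g spins at 4 °C) suspended in oxygenated phosphate medium. Preincubated 10 min at 25 °C with inhibitor, then [3H]GABA added to 50 nM final and incubated 10 min more. Rapid glass-fiber filtration, ice-cold buffer wash, scintillation counting.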
With `Oc1onc2c1CCNCC2`, the IC50 was more than 300 µM.
Same read-out and setting: as for `Oc1onc2c1CNCCC2`, the figure is more than 300 µM.
`Oc1onc2c1CNCC2` showed a concentration for half-maximal inhibition (IC50) of 130 µM.
The same measure, in the same setting: as for `Oc1noc2c1CCNCC2`, the figure is more than 300 µM; as for `Oc1onc2c1CCCNC2`, more than 300 µM.
